Test results from ChEMBL document CHEMBL4000211, “Discovery of novel polycyclic spiro-fused carbocyclicoxindole-based anticancer agents” (Eur J Med Chem, 2017).

What was measured:
MCF7 = experiment: Antiproliferative activity against human MCF7 cells after 48 hrs by MTT assay; type: functional, cell-based; conditions: MCF7, 48 h
Procedure, shortened: (§1)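 Cells seeded at 3×10³/well and grown 24 h, then exposed 48 h to six final concentrations, twofold steps down from 30. MTT (5 mg/mL) was added for 2–4 h at 37 °C. Supernatant was removed, formazan dissolved in DMSO, and OD read at 570 nm. Results are given as IC50, or as percent inhibition where IC50 exceeds the top concentration. At least three runs.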

HCT-116 = experiment: Antiproliferative activity against human HCT116 cells after 48 hrs by MTT assay; type: functional, cell-based; conditions: HCT-116, 48 h; procedure, shortened: as §1
NCI-H1299 = experiment: Antiproliferative activity against human NCI-H1299 cells after 48 hrs by MTT assay; type: functional, cell-based; conditions: NCI-H1299, 48 h; procedure, shortened: as §1
A2780/Taxol = experiment: Antiproliferative activity against human A2780T cells at 30 uM after 48 hrs by MTT assay relative to control; type: functional; procedure, shortened: as §1
NCI-H1975 = experiment: Antiproliferative activity against human NCI-H1975 cells after 48 hrs by MTT assay; type: functional, cell-based; conditions: NCI-H1975, 48 h; procedure, shortened: as §1
CT26 = experiment: Antiproliferative activity against mouse CT26 cells after 48 hrs by MTT assay; type: functional, cell-based; conditions: CT26, 48 h; procedure, shortened: as §1
A2780S [1] = experiment: Antiproliferative activity against human A2780S cells at 30 uM after 48 hrs by MTT assay relative to control; type: functional; procedure, shortened: as §1
A549 = experiment: Antiproliferative activity against human A549 cells after 48 hrs by MTT assay; type: functional, cell-based; conditions: A549, 48 h; procedure, shortened: as §1
BGC-823 = experiment: Antiproliferative activity against human BGC823 cells after 48 hrs by MTT assay; type: functional, cell-based; conditions: BGC-823, 48 h; procedure, shortened: as §1
A2780S [2] = experiment: Antiproliferative activity against human A2780S cells after 48 hrs by MTT assay; type: functional, cell-based; procedure, shortened: as §1

Row | SMILES | IC50 (MCF7) [µM] | IC50 (HCT-116) [µM] | IC50 (NCI-H1299) [µM] | IC50 (NCI-H1975) [µM] | IC50 (CT26) [µM] | IC50 (A549) [µM] | IC50 (BGC-823) [µM] | IC50 (A2780S [2]) [µM] | inhibition at 30 µM (A2780/Taxol) [%] | inhibition at 30 µM (A2780S [1]) [%]
1 | CC[C@@H]1C(C=O)=C[C@H]2[C@@H](c3ccccc3O[C@@H]2CC)[C@@]12C(=O)Nc1ccccc12 | > 30 | > 30 | > 30 | > 30 | > 30 | > 30 | > 30 | – | 9 | 34.1
2 | C[C@@H]1C(C=O)=C[C@H]2[C@@H](c3ccccc3O[C@@H]2C)[C@@]12C(=O)Nc1ccccc12 | > 30 | > 30 | > 30 | > 30 | > 30 | > 30 | > 30 | – | 17.3 | 23.5
3 | C[C@@H]1C(C=O)=C[C@H]2[C@@H](c3cc(Br)ccc3O[C@@H]2C)[C@@]12C(=O)Nc1ccccc12 | > 30 | > 30 | > 30 | > 30 | > 30 | > 30 | > 30 | – | 2.3 | 35.9
4 | C[C@@H]1C(C=O)=C[C@H]2[C@@H](c3cc(F)ccc3O[C@@H]2C)[C@@]12C(=O)Nc1ccccc12 | > 30 | > 30 | > 30 | > 30 | > 30 | > 30 | > 30 | – | 2.6 | 22.7
5 | CCC[C@@H]1C(C=O)=C[C@H]2[C@@H](c3ccccc3O[C@@H]2CCC)[C@@]12C(=O)Nc1ccccc12 | > 30 | > 30 | > 30 | > 30 | > 30 | > 30 | > 30 | 25.7 | 33.1 | –
6 | COc1ccc2c(c1)O[C@H](C)[C@H]1C=C(C=O)[C@@H](C)[C@]3(C(=O)Nc4ccccc43)[C@H]21 | > 30 | > 30 | > 30 | > 30 | > 30 | > 30 | > 30 | – | 3.9 | 9.3
7 | Cc1ccc2c(c1)[C@]1(C(=O)N2)[C@H](C)C(C=O)=C[C@H]2[C@H]1c1ccccc1O[C@@H]2C | > 30 | > 30 | > 30 | > 30 | > 30 | > 30 | > 30 | – | 7.1 | 12.8
8 | C[C@@H]1C(C=O)=C[C@H]2[C@@H](c3ccccc3O[C@@H]2C)[C@@]12C(=O)Nc1ccc(F)cc12 | > 30 | > 30 | > 30 | > 30 | > 30 | > 30 | > 30 | – | 4.4 | 14.5
9 | C[C@@H]1C(C=O)=C[C@H]2[C@@H](c3ccccc3OC2(C)C)[C@@]12C(=O)Nc1ccccc12 | > 30 | > 30 | > 30 | > 30 | > 30 | > 30 | > 30 | – | 3.8 | 14.4
10 | C[C@@H]1C(C=O)=C[C@H]2[C@@H](c3cc(Cl)ccc3O[C@@H]2C)[C@@]12C(=O)Nc1ccccc12 | > 30 | > 30 | > 30 | > 30 | > 30 | > 30 | > 30 | – | 5.8 | 16.5
11 | Cc1ccc2c(c1)[C@@H]1[C@H](C=C(C=O)[C@@H](C)[C@]13C(=O)Nc1ccccc13)[C@@H](C)O2 | > 30 | > 30 | > 30 | > 30 | > 30 | > 30 | > 30 | – | 10.4 | 28.2

More lines, main results first:

Row | IC50 (MCF7) [µM] | IC50 (HCT-116) [µM] | IC50 (NCI-H1299) [µM] | IC50 (NCI-H1975) [µM] | IC50 (CT26) [µM] | IC50 (A549) [µM] | IC50 (BGC-823) [µM] | IC50 (A2780S [2]) [µM] | SMILES | inhibition at 30 µM (A2780/Taxol) [%] | inhibition at 30 µM (A2780S [1]) [%]
12 | > 30 | > 30 | 30 | > 30 | > 30 | > 30 | 25.7 | 18.9 | C[C@@H]1C(C=O)=C[C@H]2[C@@H](c3ccccc3O[C@@H]2C)[C@@]12C(=O)N(c1ccccc1)c1ccccc12 | 40.6 | –
13 | > 30 | > 30 | > 30 | > 30 | > 30 | > 30 | > 30 | – | C[C@@H]1C(C=O)=C[C@H]2[C@@H](c3ccccc3N[C@@H]2C)[C@@]12C(=O)Nc1ccccc12 | 15.2 | 47.2
14 | > 30 | > 30 | > 30 | > 30 | > 30 | > 30 | > 30 | – | C[C@@H]1C(C=O)=C[C@H]2[C@@H](c3cccc(F)c3O[C@@H]2C)[C@@]12C(=O)Nc1ccccc12 | 5.7 | 22.2
15 | > 30 | 25.8 | > 30 | > 30 | 27.1 | > 30 | > 30 | 21.6 | O=CC1=C[C@@H]2COc3ccccc3[C@H]2C2(C1)C(=O)Nc1ccccc12 (some centres not stated) | 25 | –
16 | > 30 | > 30 | > 30 | > 30 | > 30 | > 30 | > 30 | 19.7 | C[C@@H]1C(C=O)=C[C@H]2[C@@H](c3ccccc3O[C@@H]2C)[C@@]12C(=O)Nc1cc(Cl)ccc12 | 13.1 | –
17 | > 30 | > 30 | > 30 | > 30 | > 30 | > 30 | > 30 | – | C[C@@H]1C(C=O)=C[C@H]2[C@@H](c3cc([N+](=O)[O-])ccc3O[C@@H]2C)[C@@]12C(=O)Nc1ccccc12 | 0.2 | 25.2
18 | > 30 | > 30 | > 30 | > 30 | > 30 | > 30 | > 30 | – | C[C@@H]1C(C=O)=C[C@H]2[C@@H](c3ccccc3O[C@@H]2C)[C@@]12C(=O)N(C)c1ccccc12 | 4.5 | 26.3
